# Measurements from different studies.
# Compare with care: the assays were run in different laboratories.
# Target: Carbonic anhydrase 2 (CA2, Homo sapiens, UniProt P00918)
# Read-out: enzyme activity
# Action: inhibitor
Structure (SMILES),method,pH,endpoint,result
NS(=O)(=O)c1cnc(NC(=O)CCc2ccccc2)s1,stopped-flow,,Ki,98.7 nM
OC1CCN(c2ccc(/C=N/NC(=S)NCc3ccc(Cl)cc3)cc2)CC1,absorbance,,IC50,374 nM
CN(C/C=C/C#CC(C)(C)C)Cc1cccc2ccccc12,absorbance,pH 7.4,IC50,32200 nM
OC1CCN(c2ccc(/C=N/NC(=S)NCc3ccccc3)cc2)CC1,absorbance,,IC50,504 nM
CC1CCCCC1CC(=O)Nc1nnc(S(N)(=O)=O)s1 (stereo not drawn),stopped-flow,,Ki,29.2 nM
NS(=O)(=O)c1ccc(Nc2nc(-c3cc4cc(Br)ccc4oc3=O)cs2)c(Br)c1,absorbance,,IC50,5860 nM
CC(C)CNC(=S)N/N=C/c1ccc(N2CCC(O)CC2)cc1,absorbance,,IC50,695 nM
CC(C)(C)CCC(=O)Nc1nnc(S(N)(=O)=O)s1,stopped-flow,,Ki,10.2 nM
Cn1cnc([N+](=O)[O-])c1Sc1ncnc2nc[nH]c12,absorbance,pH 7.4,IC50,20600 nM
O=C(O)c1ccc(Nc2nc(-c3cc4cc(Br)ccc4oc3=O)cs2)cc1,absorbance,,IC50,1290 nM
OC1CCN(c2ccc(/C=N/NC(=S)Nc3cccc(Cl)c3Cl)cc2)CC1,absorbance,,IC50,267 nM
CCOC(=O)N1CCC(=C2c3ccc(Cl)cc3CCc3cccnc32)CC1,absorbance,pH 7.4,IC50,13100 nM
OC1CCN(c2ccc(/C=N/NC(=S)Nc3ccc(F)cc3)cc2)CC1,absorbance,,IC50,255 nM
O=C(O)COCCN1CCN(C(c2ccccc2)c2ccc(Cl)cc2)CC1 (stereo not drawn),absorbance,pH 7.4,IC50,15200 nM
NS(=O)(=O)c1nnc(NC(=O)CCCC2CCCCC2)s1,stopped-flow,,Ki,8.8 nM
